The values that follow come from ChEMBL document CHEMBL1123068, “2-Fluoroformycin and 2-aminoformycin. Synthesis and biological activity” (J Med Chem, 1985).

This assay relates to L1210. The assay is described as follows: Cytotoxic concentration required to reduce rate of L1210 cell proliferation after 48 hr. Type of assay: functional, cell-based. To be noted: Mus musculus, L1210, 48 h. In outline:
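L1210 cells grown rapidly in suspension culture were exposed to a range of inhibitor concentrations, some tests with the adenosine deaminase inhibitor pentostatin added. The drop in proliferation rate versus untreated controls was found by cell counts at 24 and 48 h after addition, and IC50 was taken from this.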
In general, IC50 refers to the midpoint of a concentration-inhibition curve. The low end stands for greater potency in that assay, the high end for weaker potency in that assay. In turn, `Nc1nc(F)nc2c([C@@H]3O[C@H](CO)[C@@H](O)[C@H]3O)n[nH]c12.OC[C@H]1O[C@@H](n2cnc3c2NC=NC[C@H]3O)C[C@@H]1O` registered an IC50 of 22 µM.

In turn, `Nc1ncnc2c([C@@H]3O[C@H](CO)[C@@H](O)[C@H]3O)[nH]nc12` [FORMYCIN] showed an IC50 of 1 µM.

Consider `Nc1nc(N)c2[nH]nc([C@@H]3O[C@H](CO)[C@@H](O)[C@H]3O)c2n1`, for which inhibition was half-maximal at 31 µM (IC50).

The compound `Nc1nc(N)c2[nH]nc([C@@H]3O[C@H](CO)[C@@H](O)[C@H]3O)c2n1.OC[C@H]1O[C@@H](n2cnc3c2NC=NC[C@H]3O)C[C@@H]1O` returned an IC50 of 5 µM. This IC50 lies about 6.2-fold lower than the previous one.

Regarding `Nc1nc(F)nc2c([C@@H]3O[C@H](CO)[C@@H](O)[C@H]3O)n[nH]c12`, the midpoint of inhibition, the IC50, lay at 12 µM.

Compound `Nc1ncnc2c([C@@H]3O[C@H](CO)[C@@H](O)[C@H]3O)n[nH]c12.OC[C@H]1O[C@@H](n2cnc3c2NC=NC[C@H]3O)C[C@@H]1O` yielded an IC50 of 0.2 µM. Against the preceding compound, the IC50 is about 60-fold lower.
